Data reported in ChEMBL document CHEMBL4715745, “Synthesis and biological evaluation of novel FK228 analogues as potential isoform selective HDAC inhibitors” (Eur J Med Chem, 2016).

test system: DMS-273; test: Growth inhibition of human DMS-273 cells measured after 48 hrs by sulforhodamine B assay; assay type: functional; details: not given
Procedure, shortened: (§1)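 Panel of 39 human cancer cell lines tested at the Japanese Foundation for Cancer Research. Five concentrations per compound, spanning 10⁻¹¹–10⁻⁷ M, 10⁻¹⁰–10⁻⁶ M or 10⁻⁸–10⁻⁴ M, were used to build dose-response curves. GI₅₀ is the concentration giving 50% growth inhibition relative to control.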

SMILES | GI50
CC(C)[C@H]1NC(=O)C[C@H]2/C=C/CCSSC[C@@H](NC1=O)C(=O)N[C@H](C)C(=O)NCC(=O)O2 | 89 nM

test system: DMS-114; test: Growth inhibition of human DMS-114 cells measured after 48 hrs by sulforhodamine B assay; assay type: functional; details: not given; procedure, shortened: as §1

SMILES | GI50
CC(C)[C@H]1NC(=O)C[C@H]2/C=C/CCSSC[C@@H](NC1=O)C(=O)N[C@H](C)C(=O)NCC(=O)O2 | 17 nM

test system: MCF7; test: Growth inhibition of human MCF7 cells measured after 48 hrs by sulforhodamine B assay; assay type: functional; details: not given; procedure, shortened: as §1

SMILES | GI50
CC(C)[C@H]1NC(=O)C[C@H]2/C=C/CCSSC[C@@H](NC1=O)C(=O)N[C@H](C)C(=O)NCC(=O)O2 | 37 nM

test system: U-251; test: Growth inhibition of human U-251 cells measured after 48 hrs by sulforhodamine B assay; assay type: functional; details: not given; procedure, shortened: as §1

SMILES | GI50
CC(C)[C@H]1NC(=O)C[C@H]2/C=C/CCSSC[C@@H](NC1=O)C(=O)N[C@H](C)C(=O)NCC(=O)O2 | 19 nM

test system: MKN-7; test: Growth inhibition of human MKN-7 cells measured after 48 hrs by sulforhodamine B assay; assay type: functional; details: not given; procedure, shortened: as §1

SMILES | GI50
CC(C)[C@H]1NC(=O)C[C@H]2/C=C/CCSSC[C@@H](NC1=O)C(=O)N[C@H](C)C(=O)NCC(=O)O2 | 260 nM

test system: SK-OV-3; test: Growth inhibition of human SK-OV-3 cells measured after 48 hrs by sulforhodamine B assay; assay type: functional; details: not given; procedure, shortened: as §1

SMILES | GI50
CC(C)[C@H]1NC(=O)C[C@H]2/C=C/CCSSC[C@@H](NC1=O)C(=O)N[C@H](C)C(=O)NCC(=O)O2 | 19 nM

test system: MKN-1; test: Growth inhibition of human MKN-1 cells measured after 48 hrs by sulforhodamine B assay; assay type: functional; details: not given; procedure, shortened: as §1

SMILES | GI50
CC(C)[C@H]1NC(=O)C[C@H]2/C=C/CCSSC[C@@H](NC1=O)C(=O)N[C@H](C)C(=O)NCC(=O)O2 | 36 nM

test system: NCI-H23; test: Growth inhibition of human NCI-H23 cells measured after 48 hrs by sulforhodamine B assay; assay type: functional; details: not given; procedure, shortened: as §1

SMILES | GI50
CC(C)[C@H]1NC(=O)C[C@H]2/C=C/CCSSC[C@@H](NC1=O)C(=O)N[C@H](C)C(=O)NCC(=O)O2 | 31 nM

test system: SF-268; test: Growth inhibition of human SF-268 cells measured after 48 hrs by sulforhodamine B assay; assay type: functional; details: not given; procedure, shortened: as §1

SMILES | GI50
CC(C)[C@H]1NC(=O)C[C@H]2/C=C/CCSSC[C@@H](NC1=O)C(=O)N[C@H](C)C(=O)NCC(=O)O2 | 31 nM

molecular target: Histone deacetylase 1 (Homo sapiens, UniProt Q13547); test: Inhibition of human HDAC1 expressed in 293T cells using Ac-KGLGK(Ac)-MCA as substrate incubated for 30 mins in presence of 0.1 mM DTT by fluorescence plate reader assay; parameters: species or system HEK293T; details: not given
Sequence (Q13547 whole entry): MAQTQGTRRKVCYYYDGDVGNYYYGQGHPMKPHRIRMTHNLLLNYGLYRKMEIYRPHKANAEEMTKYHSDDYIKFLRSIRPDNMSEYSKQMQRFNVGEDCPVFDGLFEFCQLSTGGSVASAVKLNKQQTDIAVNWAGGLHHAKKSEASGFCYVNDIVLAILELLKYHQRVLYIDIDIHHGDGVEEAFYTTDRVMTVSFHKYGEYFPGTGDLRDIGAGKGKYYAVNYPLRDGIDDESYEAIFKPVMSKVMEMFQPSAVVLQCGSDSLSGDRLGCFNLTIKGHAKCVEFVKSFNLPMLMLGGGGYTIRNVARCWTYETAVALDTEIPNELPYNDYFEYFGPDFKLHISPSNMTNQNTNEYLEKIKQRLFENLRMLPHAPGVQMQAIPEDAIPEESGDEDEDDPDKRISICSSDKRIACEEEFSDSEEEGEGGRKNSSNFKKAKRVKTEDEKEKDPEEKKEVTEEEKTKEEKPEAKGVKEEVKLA

SMILES | IC50
CC(C)[C@H]1NC(=O)C[C@H]2/C=C/CCSSC[C@@H](NC1=O)C(=O)N[C@H](C)C(=O)NCC(=O)O2 | 2.1 nM

test system: HCT-15; test: Growth inhibition of human HCT-15 cells measured after 48 hrs by sulforhodamine B assay; assay type: functional; details: not given; procedure, shortened: as §1

SMILES | GI50
CC(C)[C@H]1NC(=O)C[C@H]2/C=C/CCSSC[C@@H](NC1=O)C(=O)N[C@H](C)C(=O)NCC(=O)O2 | 6700 nM

test system: St-4; test: Growth inhibition of human St-4 cells measured after 48 hrs by sulforhodamine B assay; assay type: functional; details: not given; procedure, shortened: as §1

SMILES | GI50
CC(C)[C@H]1NC(=O)C[C@H]2/C=C/CCSSC[C@@H](NC1=O)C(=O)N[C@H](C)C(=O)NCC(=O)O2 | 410 nM

test system: SNB-75; test: Growth inhibition of human SNB-75 cells measured after 48 hrs by sulforhodamine B assay; assay type: functional; details: not given; procedure, shortened: as §1

SMILES | GI50
CC(C)[C@H]1NC(=O)C[C@H]2/C=C/CCSSC[C@@H](NC1=O)C(=O)N[C@H](C)C(=O)NCC(=O)O2 | 10 nM

test system: LOX IMVI; test: Growth inhibition of human LOX IMVI cells measured after 48 hrs by sulforhodamine B assay; assay type: functional; details: not given; procedure, shortened: as §1

SMILES | GI50
CC(C)[C@H]1NC(=O)C[C@H]2/C=C/CCSSC[C@@H](NC1=O)C(=O)N[C@H](C)C(=O)NCC(=O)O2 | 11 nM

molecular target: T1, Protein deacetylase HDAC6 (Mus musculus, UniProt Q9Z2V5); test: Inhibition of mouse HDAC6 expressed in 293T cells using Ac-KGLGK(Ac)-MCA as substrate incubated for 30 mins in presence of 0.1 mM DTT by fluorescence plate reader assay; parameters: species or system HEK293T; details: not given
T1 sequence (Q9Z2V5 whole entry): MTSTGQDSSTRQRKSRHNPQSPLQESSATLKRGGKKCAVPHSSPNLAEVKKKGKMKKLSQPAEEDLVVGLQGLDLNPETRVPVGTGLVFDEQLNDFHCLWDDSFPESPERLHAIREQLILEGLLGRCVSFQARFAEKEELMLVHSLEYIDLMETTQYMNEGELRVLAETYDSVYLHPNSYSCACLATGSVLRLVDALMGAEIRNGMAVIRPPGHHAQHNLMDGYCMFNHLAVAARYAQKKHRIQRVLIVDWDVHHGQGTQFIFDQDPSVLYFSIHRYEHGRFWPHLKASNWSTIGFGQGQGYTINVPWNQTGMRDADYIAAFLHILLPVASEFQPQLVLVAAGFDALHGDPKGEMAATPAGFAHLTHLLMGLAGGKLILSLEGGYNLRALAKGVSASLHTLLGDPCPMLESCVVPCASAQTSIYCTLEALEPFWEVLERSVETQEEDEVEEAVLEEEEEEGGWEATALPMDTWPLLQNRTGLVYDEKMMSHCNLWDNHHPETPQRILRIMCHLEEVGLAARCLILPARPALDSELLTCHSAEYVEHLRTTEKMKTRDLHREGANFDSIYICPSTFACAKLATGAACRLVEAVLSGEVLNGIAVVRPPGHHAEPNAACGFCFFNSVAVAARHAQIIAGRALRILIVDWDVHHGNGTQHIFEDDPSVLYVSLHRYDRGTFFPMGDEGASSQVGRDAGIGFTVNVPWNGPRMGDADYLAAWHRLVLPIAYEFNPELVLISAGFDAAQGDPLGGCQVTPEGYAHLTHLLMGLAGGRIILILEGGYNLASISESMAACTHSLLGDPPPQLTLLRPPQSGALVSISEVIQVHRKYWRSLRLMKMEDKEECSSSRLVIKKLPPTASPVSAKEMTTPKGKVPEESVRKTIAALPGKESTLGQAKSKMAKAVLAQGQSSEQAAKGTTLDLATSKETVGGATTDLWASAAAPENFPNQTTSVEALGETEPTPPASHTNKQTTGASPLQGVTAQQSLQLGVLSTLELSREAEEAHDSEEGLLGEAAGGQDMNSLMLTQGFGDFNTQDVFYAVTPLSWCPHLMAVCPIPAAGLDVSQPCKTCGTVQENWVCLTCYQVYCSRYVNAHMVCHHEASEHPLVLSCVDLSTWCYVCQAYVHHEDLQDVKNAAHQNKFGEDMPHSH
Procedure, shortened: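 HDAC enzyme assay run in the presence of 0.1 mM dithiothreitol (DTT); IC₅₀ determined.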

SMILES | IC50
CC(C)[C@H]1NC(=O)C[C@H]2/C=C/CCSSC[C@@H](NC1=O)C(=O)N[C@H](C)C(=O)NCC(=O)O2 | 1010 nM

test system: not listed separately; test: Selectivity index, ratio of IC50 for mouse HDAC6 expressed in 293T cells to IC50 for human HDAC1 expressed in 293T cells using Ac-KGLGK(Ac)-MCA as substrate incubated for 30 mins in presence of 0.1 mM DTT by fluorescence plate reader assay; details: 0.5 h
Procedure, shortened: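 Ratio of HDAC6 IC₅₀ to HDAC1 IC₅₀, taken as selectivity for class I HDAC1 over class II HDAC6. Both enzyme assays were run in the presence of 0.1 mM DTT.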

SMILES | Ratio IC50
CC(C)[C@H]1NC(=O)C[C@H]2/C=C/CCSSC[C@@H](NC1=O)C(=O)N[C@H](C)C(=O)NCC(=O)O2 | 480

test system: NCI-H460; test: Growth inhibition of human NCI-H460 cells measured after 48 hrs by sulforhodamine B assay; assay type: functional; details: not given; procedure, shortened: as §1

SMILES | GI50
CC(C)[C@H]1NC(=O)C[C@H]2/C=C/CCSSC[C@@H](NC1=O)C(=O)N[C@H](C)C(=O)NCC(=O)O2 | 15 nM

test system: DU-145; test: Growth inhibition of human DU-145 cells measured after 48 hrs by sulforhodamine B assay; assay type: functional; details: not given; procedure, shortened: as §1

SMILES | GI50
CC(C)[C@H]1NC(=O)C[C@H]2/C=C/CCSSC[C@@H](NC1=O)C(=O)N[C@H](C)C(=O)NCC(=O)O2 | 21 nM

test system: OVCAR-8; test: Growth inhibition of human OVCAR-8 cells measured after 48 hrs by sulforhodamine B assay; assay type: functional; details: not given; procedure, shortened: as §1

SMILES | GI50
CC(C)[C@H]1NC(=O)C[C@H]2/C=C/CCSSC[C@@H](NC1=O)C(=O)N[C@H](C)C(=O)NCC(=O)O2 | 31 nM

test system: NCI-H522; test: Growth inhibition of human NCI-H522 cells measured after 48 hrs by sulforhodamine B assay; assay type: functional; details: not given; procedure, shortened: as §1

SMILES | GI50
CC(C)[C@H]1NC(=O)C[C@H]2/C=C/CCSSC[C@@H](NC1=O)C(=O)N[C@H](C)C(=O)NCC(=O)O2 | 10 nM

test system: KM12; test: Growth inhibition of human KM12 cells measured after 48 hrs by sulforhodamine B assay; assay type: functional; details: not given; procedure, shortened: as §1

SMILES | GI50
CC(C)[C@H]1NC(=O)C[C@H]2/C=C/CCSSC[C@@H](NC1=O)C(=O)N[C@H](C)C(=O)NCC(=O)O2 | 20 nM
